For data set [1], the system named is Neisseria gonorrhoeae. The data set can be described thus: Antibacterial activity against Neisseria gonorrhoeae. Type of data set: functional.
Data set [2] deals with Escherichia coli. The data set can be described thus: Antibacterial activity against Escherichia coli. Type of data set: functional.
Data set [3] concerns Klebsiella pneumoniae. Description: Antibacterial activity against Klebsiella pneumoniae. Type of data set: functional.
Data set [4] deals with Citrobacter braakii. Description: Antibacterial activity against Citrobacter braakii. Type of data set: functional.
For data set [5], the system named is Proteus vulgaris. The data set can be described thus: Antibacterial activity against Proteus vulgaris. Type of data set: functional.
Data set [6] deals with Serratia marcescens. Description: Antibacterial activity against Serratia marcescens. Type of data set: functional.
Data set [7] has as its system Shigella flexneri. Description: Antibacterial activity against Shigella flexneri. Type of data set: functional.
The test system of data set [8] is Pseudomonas aeruginosa. Description: Antibacterial activity against Pseudomonas aeruginosa. Type of data set: functional.
Data set [9] deals with Streptococcus pyogenes. Description: Antibacterial activity against Streptococcus pyogenes. Type of data set: functional.
The test system of data set [10] is Staphylococcus aureus. The data set can be described thus: Antibacterial activity against Staphylococcus aureus. Type of data set: functional.
The test system of data set [11] is Trichophyton rubrum. Description: Antifungal activity against Trichophyton rubrum. Type of data set: functional.
For data set [12], the system named is Nannizzia gypsea. The data set can be described thus: Antifungal activity against Trichophyton gypseum. Type of data set: functional.
In data set [13] the test system is Trichophyton tonsurans. The data set can be described thus: Antifungal activity against Trichophyton tonsurans. Type of data set: functional.
Data set [14] has as its system Trichophyton violaceum. Description: Antifungal activity against Trichophyton violaceum. Type of data set: functional.
Data set [15] deals with Trichophyton interdigitale. Description: Antifungal activity against Trichophyton mentagrophytes var. interdigitale. Type of data set: functional.
The subject of data set [16] is Epidermophyton floccosum. Description: Antifungal activity against Epidermophyton floccosum. Type of data set: functional.
Data set [17] relates to Microsporum canis. The data set can be described thus: Antifungal activity against Microsporum canis. Type of data set: functional.
Data set [18] relates to Candida albicans. Description: Antifungal activity against Candida albicans. Type of data set: functional.
A short description of data set [19]: Antioxidant activity assessed as AAPH scavenging activity by measuring residual fluorescence at 10 uM measured at 1 min interval for 30 mins by ORAC fluorescein assay relative to control. Type of data set: functional. Put shortly: (§1)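 ORAC-FL assay with fluorescein as the probe and AAPH as the peroxyl radical generator. The loss of fluorescence over time was followed, and the result is given as % fluorescence restored at 10 and 50 µM. Each value is the mean of two independent experiments.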

A short description of data set [20]: Antioxidant activity assessed as AAPH scavenging activity by measuring residual fluorescence at 50 uM measured at 1 min interval for 30 mins by ORAC fluorescein assay relative to control. Type of data set: functional. The method, boiled down:
as §1

Data set [21] concerns Erythrocyte. The data set can be described thus: Antioxidant activity in human erythrocytes assessed as protection against AAPH-induced hemolysis at 50 uM preincubated for 20 mins followed by AAPH addition and measured after 2 hrs by spectrophotometric method relative to control. The conditions noted are these: time 140 min, 2.333 h. Type of data set: functional. The method, boiled down:
(§2)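 Erythrocyte hemolysis assay with AAPH as the free-radical initiator, testing 50 and 400 µM. Results are expressed as relative protection of membranes against oxidative damage, each the mean of two independent experiments.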

Data set [22] relates to Erythrocyte. Description: Antioxidant activity in human erythrocytes assessed as protection against AAPH-induced hemolysis at 400 uM preincubated for 20 mins followed by AAPH addition and measured after 2 hrs by spectrophotometric method relative to control. Type of data set: functional. The conditions noted are these: time 140 min, 2.333 h. Put shortly: as §2
Data set [23] deals with Rattus norvegicus. The data set can be described thus: Analgesic activity in rat assessed as prolongation of latency period at 15 mg/kg, ip measured after 1 hr by hot-plate test relative to control. Type of data set: functional. The method, boiled down: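 Hot-plate test in rats. Compounds were given by intraperitoneal injection. Latency was read at 1 h and, for some compounds, also at 2 h after dosing. Results are expressed as % prolongation of the latent period versus vehicle-treated control. Significance was given as p-values.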

Data set [24] relates to Rattus norvegicus. Description: Antiinflammatory activity in rat model of carrageenan-induced paw edema assessed as inhibition of hind paw swelling at 15 mg/kg, ip measured after 5 hrs. Type of data set: functional, organism-based. A general note: Carrageenan injected into the paw causes an acute inflammation.
Data set [25] is described as follows: Antioxidant activity assessed as trolox equivalent of ABTS radical scavenging activity measured after 1 hr by UV-vis spectrophotometric method. Type of data set: functional. The method, boiled down:
(§3)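 ABTS cation-radical decolorization was read spectrophotometrically as the fall in absorbance after 1 h. Trolox was the reference. TEAC was taken as the ratio of concentration-response slopes, test/Trolox, and IC50 was also derived. Data are mean ± SEM, n = 3.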

The nature of data set [26]: Antioxidant activity assessed as ABTS radical scavenging activity measured after 1 hr by UV-vis spectrophotometric method. Type of data set: functional. Put shortly:
as §3

Data set [27] has as its system HeLa. Description: Cytotoxicity against human HeLa cells. Type of data set: functional, cell-based. The conditions noted are these: Homo sapiens, HeLa; read-out: IC50.
The test system of data set [28] is NHDF. Description: Cytotoxicity against HDF cells. Type of data set: cell-based, Homo sapiens. Particulars: Homo sapiens, NHDF; read-out: IC50.
Data set [29] can be described thus: Selectivity index, ratio of IC50 for HDF cells to IC50 for human HeLa cells. Particulars: HDF cells versus HeLa cells, read-out: Ratio IC50. Type of data set: toxicity.
Data set [30] concerns Mycobacterium tuberculosis. The data set can be described thus: Antitubercular activity against Mycobacterium tuberculosis H37Rv. Type of data set: functional. Put shortly: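 Mycobacterium tuberculosis strain H37Rv; minimum inhibitory concentration (MIC) taken as the lowest level needed to inhibit bacterial growth; isoniazid and pyrazinamide served as reference drugs.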

For data set [31], the system named is Rattus norvegicus. Description: Antiinflammatory activity in rat model of carrageenan-induced paw edema assessed as inhibition of hind paw swelling at 15 mg/kg, ip measured after 1 hr relative to control. Type of data set: functional.
The test system of data set [32] is Rattus norvegicus. The data set can be described thus: Antiinflammatory activity in rat model of carrageenan-induced paw edema assessed as inhibition of hind paw swelling at 15 mg/kg, ip measured after 3 hrs relative to control. Type of data set: functional.

Each structure is given as a SMILES string. In brackets after ≈: the same amount, converted by molar mass. Activity calls are given as the source filed them. No cut-off for these calls is given here.

With `Cc1ccc(-c2c(N)c(C(F)(F)F)nn2-c2ccc(S(N)(=O)=O)cc2)cc1.Cl`, the MIC (commonly the least concentration at which growth counts as inhibited) in data set [1] was 250 µg/mL; in [2], more than 250 µg/mL; in [3] it was more than 250 µg/mL; in data set [4], more than 250 µg/mL; in [5], more than 250 µg/mL; in [6], more than 250 µg/mL. Also, the minimum inhibitory concentration (MIC) was more than 250 µg/mL in data set [7]; more than 250 µg/mL in data set [8]; more than 250 µg/mL in data set [9]; more than 250 µg/mL in data set [10]; 200 µg/mL in data set [11]; more than 200 µg/mL in data set [12]. Besides, the MIC was more than 200 µg/mL in [13]; more than 200 µg/mL in [14]; 200 µg/mL in data set [15]; 200 µg/mL in data set [16]; 200 µg/mL in [17]; more than 200 µg/mL in data set [18]. The values for the Activity in data set [19] and in data set [20] were 14.6% and 47.1%, respectively. Also, the “fold change (FC)” value came to 1.18 in [21] and 1.17 in data set [22]. Further, the result in [23] was inactive. The result in data set [24] was Active.

Consider `Cc1c(C)c2c(c(C)c1O)CCC(C)(C(=O)O)O2` (configuration not stated) [TROLOX], for which the Activity in data set [25] was 1 equiv. The half-inhibitory concentration (IC50) (commonly the concentration needed to halve the response being measured) in data set [26] turned out to be 20.1 µM.

For `CN[C@@H]1[C@H](O)[C@H](NC)[C@H]2O[C@@]3(O)C(=O)C[C@@H](C)O[C@H]3O[C@@H]2[C@H]1O` [SPECTINOMYCIN], the MIC amounted to 15.6 µg/mL (≈ 46.9 µM) in [1]; 15.6 µg/mL (≈ 46.9 µM) in [2]; 15.6 µg/mL (≈ 46.9 µM) in [3]; 31.2 µg/mL (≈ 93.9 µM) in [4]; 1.25 µg/mL (≈ 3.76 µM) in data set [5]; 15.6 µg/mL (≈ 46.9 µM) in [6]. Also, the values for the MIC in [7], in data set [8] and in data set [10] were 7.8 µg/mL (≈ 23.5 µM), 2.5 µg/mL (≈ 7.52 µM) and 31.2 µg/mL (≈ 93.9 µM), respectively.

`CC[C@@]1(O)C(=O)OCc2c1cc1n(c2=O)Cc2cc3ccccc3nc2-1` [CAMPTOTHECIN]: the IC50 was 1.66 µM in data set [27] and 5.38 µM in data set [28]. Further, in data set [29], the selectivity ratio came to 3.24.

For the compound `Cn1nc(C(F)(F)F)c(N)c1-c1ccco1`, the Activity in data set [25] worked out at 0.04 equiv. Moreover, in [24], the result was Active.

Turning to `O=c1c(O)c(-c2ccc(O)c(O)c2)oc2cc(O)cc(O)c12` [QUERCETIN], the Activity in data set [19] was determined as 87.6%; in data set [20], 90%. For the same compound, the entries for the “fold change (FC)” value in [21] and in [22] were 0.023 and 0.045, respectively.

Take `NC(=O)c1cnccn1` [PYRAZINAMIDE]: the MIC in data set [30] is 12.5 µg/mL (≈ 102 µM).

Regarding `Cc1c(N(C)CS(=O)(=O)O)c(=O)n(-c2ccccc2)n1C` [METAMIZOLE], the inhibition result in data set [31] and in data set [32] was “inactive” throughout. For the same compound, the Activity in [23] is reported as 59.8%.

`NNC(=O)c1ccncc1` [ISONIAZID]: in data set [30], the minimal inhibitory concentration (MIC) is 0.15 µg/mL (≈ 1.09 µM).

For `CCC(C)n1ncn(-c2ccc(N3CCN(c4ccc(OCC5COC(Cn6cncn6)(c6ccc(Cl)cc6Cl)O5)cc4)CC3)cc2)c1=O` (configuration not stated) [ITRACONAZOLE], the minimum inhibitory concentration (MIC) in data set [11] was found to be 0.06 µg/mL (≈ 0.085 µM); in [12], 0.06 µg/mL (≈ 0.085 µM); in data set [13], 0.19 µg/mL (≈ 0.269 µM); in data set [14], 0.19 µg/mL (≈ 0.269 µM); in [15] it was 0.095 µg/mL (≈ 0.135 µM); in data set [16], 0.19 µg/mL (≈ 0.269 µM). In addition, the MIC in [17] and in data set [18] was more than 100 µg/mL throughout.
